In ChEMBL document CHEMBL1153809, “7,7-Dimethylaporphine alkaloids from the stem of Guatteriopsis friesiana” (2009) one finds MIC data, which are given here for 3 compounds.

What all share (format): functional
Experiment [1] relates to Escherichia coli. The experiment can be described thus: Antimicrobial activity against Escherichia coli ATCC 11775 after 48 hrs by TTC staining method. As to conditions: ATCC 11775, 48 h. An outline of the steps: (§1)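 Bacteria grown overnight at 36 °C on nutrient agar. Cells suspended in 0.85% NaCl to McFarland 0.5 (checked at 580 nm), then diluted to 10^4 CFU/mL. Broth microdilution in Mueller-Hinton broth, in duplicate. Samples tested at 1.0-0.016 mg/mL; chloramphenicol and nystatin references at 0.25-0.002 mg/mL. Incubated 36 °C for 48 h, then 0.5% TTC added. MIC is the lowest concentration inhibiting visible growth by TTC staining.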

Experiment [2] has as its system Enterococcus hirae. Briefly: Antimicrobial activity against Enterococcus hirae ATCC 10541 after 48 hrs by TTC staining method. As to conditions: ATCC 10541, 48 h. An outline of the steps:
as §1

The subject of experiment [3] is Enterococcus faecium. Briefly: Antimicrobial activity against Enterococcus faecium CCT 5079 after 48 hrs by TTC staining method. As to conditions: CCT 5079, 48 h. An outline of the steps: as §1
For experiment [4], the system named is Micrococcus luteus. The experiment can be described thus: Antimicrobial activity against Micrococcus luteus ATCC 4968 after 48 hrs by TTC staining method. As to conditions: ATCC 4968, 48 h. Summed up:
as §1

Experiment [5] relates to Bacillus subtilis. The experiment can be described thus: Antimicrobial activity against Bacillus subtilis ATCC 5061 after 48 hrs by TTC staining method. As to conditions: ATCC 5061, 48 h. Summed up: as §1
The subject of experiment [6] is Staphylococcus epidermidis. The experiment can be described thus: Antimicrobial activity against Staphylococcus epidermidis ATCC 12228 after 48 hrs by TTC staining method. As to conditions: ATCC 12228, 48 h. An outline of the steps: as §1
Experiment [7] relates to Staphylococcus aureus. The experiment can be described thus: Antimicrobial activity against Staphylococcus aureus ATCC 6538 after 48 hrs by TTC staining method. To be noted: ATCC 6538, 48 h. An outline of the steps:
as §1

Experiment [8] relates to Salmonella enterica. Briefly: Antimicrobial activity against Salmonella choleraesuis ATCC 10708 after 48 hrs by TTC staining method. To be noted: ATCC 10708, 48 h. An outline of the steps: as §1
The test system of experiment [9] is Pseudomonas aeruginosa. The experiment can be described thus: Antimicrobial activity against Pseudomonas aeruginosa ATCC 13388 after 48 hrs by TTC staining method. To be noted: ATCC 13388, 48 h. Summed up:
as §1

Experiment [10] relates to Prescottella equi. Briefly: Antimicrobial activity against Rhodococcus equi ATCC 6939 after 48 hrs by TTC staining method. As to conditions: Rhodococcus (subgen. Prescottella) equi, ATCC 6939, 48 h. An outline of the steps: as §1
Experiment [11] relates to Candida albicans. Briefly: Antimicrobial activity against Candida albicans ATCC 10231 after 48 hrs by TTC staining method. Summed up:
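Yeast grown on Sabouraud dextrose agar. Cells suspended in 0.85% NaCl to McFarland 0.5 (checked at 580 nm), then diluted to 10^4 CFU/mL. Mueller-Hinton broth microdilution, in duplicate. Samples tested at 1.0-0.016 mg/mL; chloramphenicol and nystatin references at 0.25-0.002 mg/mL. Incubated 48 h at 36 °C, then 0.5% TTC added. MIC is the lowest concentration preventing visible growth by TTC stain.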

Values after ≈ are worked out from the molar mass of the structure shown.

As for `O=C(N[C@H](CO)[C@H](O)c1ccc([N+](=O)[O-])cc1)C(Cl)Cl` [CHLORAMPHENICOL], the MIC was 40 µg/mL (≈ 124 µM) in [1]; 120 µg/mL (≈ 371 µM) in experiment [2]; 70 µg/mL (≈ 217 µM) in experiment [3]; 50 µg/mL (≈ 155 µM) in experiment [4]; 20 µg/mL (≈ 61.9 µM) in [5]; 40 µg/mL (≈ 124 µM) in [6]. Further, the MIC was 20 µg/mL (≈ 61.9 µM) in [7], 60 µg/mL (≈ 186 µM) in experiment [8], 850 µg/mL (≈ 2630 µM) in [9] and 40 µg/mL (≈ 124 µM) in experiment [10].

As to `O=C1c2ccccc2-c2c3c(cc4ccnc1c24)OCO3` [LIRIODENINE], the MIC is greater than 1000 µg/mL in experiment [1]; 600 µg/mL (≈ 2180 µM) in experiment [2]; 150 µg/mL (≈ 545 µM) in experiment [3]; greater than 1000 µg/mL in [11] (ATCC 10231, 48 h); 150 µg/mL (≈ 545 µM) in experiment [4]; 500 µg/mL (≈ 1820 µM) in [5]. The MIC was greater than 1000 µg/mL in experiment [7], greater than 1000 µg/mL in experiment [8], greater than 1000 µg/mL in [9] and 10 µg/mL (≈ 36.3 µM) in experiment [10].

Consider NYSTATIN, for which the MIC in experiment [11] stood at 50 µg/mL.
